Data set [1] in a line: folding enthalpy; higher = less favourable; fluorescence melt of hairpins on a sequencing array, two-state fit. The note with it: sodium 0.088 M. A digest of the protocol: (§1)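 Library hairpins on a sequenced MiSeq flow cell carried annealed Cy3 and quencher oligos, and their Cy3 fluorescence was imaged in 50 mM Na-HEPES pH 8.0 with 25 mM NaCl, in 2.5 °C steps up to 60 °C. Signals were normalised to Cy3 before quenching and to control constructs. Melting temperature and folding enthalpy were obtained from bootstrapped two-state fits, combined by inverse-variance weighting across four replicates, and the fitted temperatures were then raised by 9.35 °C to match UV melts.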

Data set [2] is described as follows: melting temperature; fluorescence melt of hairpins on a sequencing array, two-state fit, raised by 9.35 °C to match UV melts. The note with it: sodium 0.088 M. In a few lines:
as §1

Take GATCGAAATATCGATC ((((((....)))))): the folding enthalpy in data set [1] was -32.7 kcal/mol. Besides, the Tm in data set [2] was determined as 49 °C.

Take GATCGAAATTCGATC ((((((...)))))): in data set [1], the folding enthalpy was -33.7 kcal/mol. Besides, the Tm in data set [2] was found to be 48.9 °C.

GATCGAACGTCGATC ((((((...)))))): the folding enthalpy in data set [1] is -34.9 kcal/mol. Besides, the Tm in data set [2] was 49.3 °C.

Regarding GATCGAACTTCGATC ((((((...)))))), the folding enthalpy in data set [1] was -31.3 kcal/mol. Further, in data set [2], the Tm was 51 °C.

Regarding GATCGAAGGTTCGATC ((((((....)))))), the folding enthalpy in data set [1] is -31.2 kcal/mol. Further, in data set [2], the Tm was 52.1 °C.

Turning to GATCGAATGGTCGATC ((((((....)))))), the folding enthalpy in data set [1] was -20.2 kcal/mol. In addition, in data set [2], the Tm was found to be 51.4 °C.

Take GATCGAATGTCGATC ((((((...)))))): the folding enthalpy in data set [1] was -31.5 kcal/mol. The Tm in data set [2] worked out at 50.6 °C.

As for GATCGAATTGTCGATC ((((((....)))))), in data set [1], the folding enthalpy is -41.9 kcal/mol. In data set [2], the Tm is 50 °C.

As for GATCGACACTTCGATC ((((((....)))))), in data set [1], the folding enthalpy is -48.6 kcal/mol. Further, the Tm in data set [2] was 53.4 °C.

As for GATCGACATGTCGATC ((((((....)))))), the folding enthalpy in data set [1] is -41.7 kcal/mol. Further, the Tm in data set [2] was found to be 61.3 °C.

GATCGACCCGTCGATC ((((((....)))))): in data set [1], the folding enthalpy is -47.1 kcal/mol. The Tm in data set [2] came out at 60.1 °C.

As for GATCGACCGCTCGATC ((((((....)))))), the folding enthalpy in data set [1] was -45.2 kcal/mol. Besides, the Tm in data set [2] turned out to be 51.7 °C.

In the case of GATCGACCGGTCGATC ((((((....)))))), the folding enthalpy in data set [1] is -51.5 kcal/mol. Moreover, in data set [2], the Tm is 61.5 °C.

In the case of GATCGACCGTTCGATC ((((((....)))))), in data set [1], the folding enthalpy is -46 kcal/mol. The Tm in data set [2] is 50.7 °C.

With GATCGACCTTCGATC ((((((...)))))), in data set [1], the folding enthalpy was -35.6 kcal/mol. In addition, the Tm in data set [2] amounted to 51 °C.

Regarding GATCGACGAAAGTCAATC (((.(((....))).))), the folding enthalpy in data set [1] was -20.5 kcal/mol. For the same sequence, the Tm in data set [2] came out at 40.3 °C.

Turning to GATCGACGAGTCGATC ((((((....)))))), the folding enthalpy in data set [1] was -45.8 kcal/mol. Also, the Tm in data set [2] came to 64 °C.

For the sequence GATCGACGTCTCGATC ((((((....)))))), the folding enthalpy in data set [1] is -42.3 kcal/mol. Further, the Tm in data set [2] was 50 °C.

Consider GATCGACTCATCGATC ((((((....)))))), for which, in data set [1], the folding enthalpy was -41.7 kcal/mol. Also, the Tm in data set [2] was 51.8 °C.

Consider GATCGACTCCTCGATC ((((((....)))))), for which, in data set [1], the folding enthalpy is -38.6 kcal/mol. Also, the Tm in data set [2] was 51.6 °C.

As to GATCGACTCTTCGATC ((((((....)))))), the folding enthalpy in data set [1] was -39.5 kcal/mol. Moreover, the Tm in data set [2] was 52.7 °C.

Take GATCGACTGCTCGATC ((((((....)))))): the folding enthalpy in data set [1] was -43.4 kcal/mol. For the same sequence, the Tm in data set [2] stood at 50.9 °C.

For GATCGACTGTCGATC ((((((...)))))), the folding enthalpy in data set [1] is -49 kcal/mol. The Tm in data set [2] came out at 51.4 °C.

In the case of GATCGACTTCTCGATC ((((((....)))))), the folding enthalpy in data set [1] was -41 kcal/mol. Moreover, the Tm in data set [2] was 51.5 °C.

As to GATCGACTTTCGATC ((((((...)))))), the folding enthalpy in data set [1] was -22.2 kcal/mol. In addition, in data set [2], the Tm was determined as 51.7 °C.

GATCGAGAACTCGATC ((((((....)))))): the folding enthalpy in data set [1] is -37.6 kcal/mol. For the same sequence, the Tm in data set [2] was 57 °C.

For the sequence GATCGAGAGTTCGATC ((((((....)))))), the folding enthalpy in data set [1] was -36.7 kcal/mol. Further, in data set [2], the Tm was 50.5 °C.

Consider GATCGAGCGATCGATC ((((((....)))))), for which the folding enthalpy in data set [1] was -35.6 kcal/mol. In addition, in data set [2], the Tm amounted to 57.5 °C.

Take GATCGAGCGTTCGATC ((((((....)))))): the folding enthalpy in data set [1] is -45.4 kcal/mol. In addition, the Tm in data set [2] stood at 52.1 °C.

Consider GATCGAGCTTTCGATC ((((((....)))))), for which the folding enthalpy in data set [1] was -35.1 kcal/mol. For the same sequence, the Tm in data set [2] came out at 52.6 °C.

For the sequence GATCGAGGCGTCGATC ((((((....)))))), the folding enthalpy in data set [1] was -40.6 kcal/mol. Further, in data set [2], the Tm was 55.1 °C.
